Screening results deposited in PubChem BioAssay by The Scripps Research Institute Molecular Screening Center.
TAAR1 agonist: human TAAR1 agonists, primary screen, Fluo-8 calcium fluorescence, CHO RD-HGA16 cells | Trace amine-associated receptor 1 (Homo sapiens), Q96RJ0 | vehicle wells 0%, saturating PEA agonist 100% | activation, % at 3 µM | actives 0.99% (n = 360,000);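 active = activation above the mean activation of all test compounds in the run plus 3 SD, cut at about 38% in these data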
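System: CHO RD-HGA16 cells carrying human TAAR1 plus Gα16; Incubation: 17-24 h seeding, 75 min 37 °C dye, 30 min RT; Measured by: Fluo-8 fluorescence, 5 s baseline then 140 s kinetic read; Control set: DMSO and PEA EC100; Replication: single well for each compound.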
OX1R antag-1: OX1R (HCRTR1) antagonists, primary screen, fluorescence, CHO/OX1R cells, Fluo-8 calcium, orexin A. Orexin/Hypocretin receptor type 1 (Homo sapiens), O43613. Fluo-8 calcium fluorescence. inhibition, % at 5 µM. actives 0.43% (n = 330,000);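 active = inhibition above its plate's threshold, mean inhibition of all tested compounds on the plate plus 3 SD, cut at about 37% in these data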;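 note: 0% = orexin A challenge wells and 100% = SB-334867-A antagonist wells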
Target sequence (O43613 whole entry, looked up): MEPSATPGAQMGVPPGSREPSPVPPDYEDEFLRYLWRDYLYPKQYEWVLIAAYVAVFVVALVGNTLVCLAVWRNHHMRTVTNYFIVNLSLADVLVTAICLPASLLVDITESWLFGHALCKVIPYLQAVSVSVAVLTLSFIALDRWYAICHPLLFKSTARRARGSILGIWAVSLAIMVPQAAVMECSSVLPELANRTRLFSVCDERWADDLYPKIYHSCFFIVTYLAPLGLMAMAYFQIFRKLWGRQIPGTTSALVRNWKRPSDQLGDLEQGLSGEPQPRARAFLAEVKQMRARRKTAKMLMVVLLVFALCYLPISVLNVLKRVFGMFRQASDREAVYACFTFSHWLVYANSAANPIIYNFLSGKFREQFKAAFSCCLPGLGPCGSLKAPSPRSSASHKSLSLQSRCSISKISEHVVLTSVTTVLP
OX1R antag-2: antagonists of human orexin 1 receptor (OX1R). Orexin/Hypocretin receptor type 1 (Homo sapiens), O43613. OX1R-expressing cells, FRET antagonist read-out. inhibition, % at 6.6 µM. actives 1.8% (n = 330,000); in the data active = inhibition mostly above about 38%, no sharp cut-off; inactive = mostly below about 40%;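 note: 0% = agonist challenge alone and 100% = reference antagonist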
TAAR1 antagonist: human TAAR1 antagonists, primary screen, Fluo-8 calcium fluorescence, CHO RD-HGA16 cells; Trace amine-associated receptor 1 (Homo sapiens), Q96RJ0; inhibition, % at 3 µM; AID 624466, 2012; actives 1.5% (n = 360,000); antagonist;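 active = inhibition above a per-plate cutoff, the mean inhibition of test compounds on that plate plus 3 SD, cut at about 49% in these data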;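 note: 0% = DMSO plus EC80 beta-PEA response and 100% = DMSO alone without agonist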
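Test system – hTAAR1-expressing CHO RD-HGA16 cells, Gα16-coupled · Reagent – β-PEA at EC80 concentration, post-compound challenge · Compound dosing – 3 µM, single point · Timing – 140 s kinetic read after compound, 140 s after agonist · Detection – Fluo-8 intracellular calcium dye fluorescence, real-time kinetic reads · Control set – DMSO and EC80 PEA controls · Repeats – n of 1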
GPR7 antag: GPR7 receptor antagonists, primary screen, cell-based, fluorescence, single concentration; Neuropeptides B/W receptor type 1 (Homo sapiens), P48145; inhibition, % at 4.4 µM; actives 1.1% (n = 290,000); GPR7-expressing cells, fluorescence antagonist assay; AID 1861, 2009; in the data active = inhibition above about 16%, passing the limit was not always enough;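 note: cells stimulated with the agonist NPW; 0% = agonist with vehicle and 100% = vehicle without agonist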
CHO parental Ca: ATP-evoked calcium signal inhibitors, parental CHO, primary screen, counter-screen for OX1R antagonist project, cell-based, fluorescence, Fluo-8 calcium dye. actives 0.63% (n = 330,000). parental CHO-K1, ATP-induced calcium, Fluo-8 fluorescence. AID 463079, 2010. inhibition, % at 5.6 µM;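 active = inhibition above that plate's mean sample inhibition plus 3 SD, cut at about 26% in these data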;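 note: 0% = ATP-challenged DMSO wells and 100% = DMSO wells without ATP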
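Test system: untransfected parental CHO cell line; also added: ATP stimulus; dosing: 5.6 µM, single dose; signal: calcium-sensitive Fluo-8 fluorescence; measure: percent inhibition of ATP-evoked calcium rise, normalized to controls; benchmarks: low control ATP plus DMSO, high control DMSO only; replication: one well per compound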
Starred values were filed as active, the others as inactive; nt = no result shown. The list is not random: actives were taken first. Their share in the collection is about 4.5%.

SMILES | TAAR1 agonist | OX1R antag-1 | OX1R antag-2 | TAAR1 antagonist | GPR7 antag | CHO parental Ca
COc1ccc(CCNC(=O)c2cc3c(=O)n4ccccc4nc3n(CCCN3CCOCC3)c2=N)cc1 | 2 | -20 | 51* | -15 | 15 | -15
Cc1ccccc1CN1[C@@H](CC2CCCCC2)COCCS1(=O)=O | 10 | -33 | 68* | 5 | -2 | -32
CC(/C=N/NC(=O)c1ccncc1)=C\c1ccc(C(C)C)cc1 | 18 | -1 | 11 | 49* | 3 | -7
CNc1cncc(-c2cnn(CC(C)C)c2)n1 | 3 | nt | nt | -18 | nt | nt
COc1ccccc1-c1nnc2sc(-c3ccc(N(C)C)cc3)nn12 | -2 | 14 | 69* | 0 | 18 | -19
COC(=O)c1cc2c(c3c4cc(F)ccc4n(S(=O)(=O)c4ccccc4)c13)C(=O)N(Cc1ccccc1)C2 | -2 | nt | nt | -15 | nt | nt
CCc1ccc(C(O)c2ncc(-c3cccc4ccccc34)[nH]2)cc1 (centres undefined) | 4 | nt | nt | 14 | nt | nt
COC(=O)C1=C(C)NC(=S)NC1c1ccc(-c2cc(Cl)ccc2Cl)o1 (centres undefined) | 6 | -15 | 56* | -30 | -5 | -1
C[C@H]1CN([C@@H](C)CO)C(=O)c2cc(C#CC3CCCC3)cnc2O[C@H]1CN(C)C(=O)Cc1ccccn1 | 2 | nt | nt | -2 | nt | nt
O=C(O)c1cc([N+](=O)[O-])ccc1NCCCc1ccccc1 | 0 | -15 | 27 | -6 | nt | -9
CC1CCCC(NCC(O)COC(c2ccc(F)cc2)c2ccc(F)cc2)C1C (centres undefined) | 30 | -6 | -2 | 17 | 56* | 7
O=C(CCl)N(CCCNC(=O)C(F)(F)F)c1ccc([N+](=O)[O-])cc1 | 1 | -4 | 14 | -26 | -6 | -12
O=C1c2ccccc2S(=O)(=O)c2cc(C(=O)N3CCN(C(=O)c4ccccc4)CC3)ccc21 | 7 | -12 | 39 | 4 | nt | -5
CCOC(=O)c1ccc(CNCc2ccc(Br)cc2)cc1 | 3 | -8 | 25 | -21 | 1 | -12
O=[N+]([O-])c1cc(Oc2cccnc2)cc([N+](=O)[O-])c1 | 1 | -15 | 75* | 18 | 3 | -4
CCc1ccc(N(CC(=O)Nc2ccccc2C(=O)N2CCOCC2)S(C)(=O)=O)cc1 | 1 | -5 | 4 | 5 | -12 | -7
CCOC(=O)c1c(C)[nH]c2c1cc(O)c1ccccc12 | 5 | -8 | 43* | 10 | 4 | 2
Cn1nnnc1SCC(=O)Nc1ccc(S(=O)(=O)N2CCOCC2)cc1 | 0 | -17 | 9 | -17 | -12 | -7
COC(=O)c1ccccc1NC(=O)c1sc(N)nc1C | 3 | -28 | 21 | 9 | 1 | -4
Cc1ccc(Cn2nnc(C(=O)Nc3cc(C)ccc3C)c2N)cc1 | 48* | 13 | -1 | 34 | 13 | 9
O=C(COc1ccccc1)Nc1nc2cc3c(cc2s1)OCCO3 | 0 | 2 | 14 | 6 | -11 | 5
Cc1ccc2nc(-c3ccc(NC(=S)NC(=O)C(C)C)cc3)sc2c1 | 4 | -9 | 14 | -2 | -1 | 7
COc1ccccc1/C=C/CN1CCCC(CO)(Cc2cccc(Cl)c2)C1 (centres undefined) | 3 | 61* | 69* | -12 | -4 | 34*
O=[N+]([O-])c1cc(S(=O)(=O)Nc2cccc(C(F)(F)F)c2)ccc1-n1nnc2ccccc21 | 4 | 45* | 88* | 9 | -8 | 43*
O=C(Nc1cc(Cl)ccc1O)c1snnc1-c1ccccc1 | 6 | 45 | 46* | 31 | -5 | 30
CC(C)NC(=O)C1(C)CCCN1C(=O)c1cc(C#N)cs1 (centres undefined) | 0 | nt | nt | -14 | nt | nt
O=C(OC1Cn2c(=O)ccc(=O)n2C1)c1ccc([N+](=O)[O-])cc1 | 2 | -10 | 45* | 6 | 6 | -5
COc1ccc(C(=S)N2CCOCC2)cc1OC(=O)c1ccc([N+](=O)[O-])cc1[N+](=O)[O-] | 6 | -4 | 14 | 21 | 17 | -13
